According to ChEMBL document CHEMBL4819012, “Discovery of novel 2-aryl-3-sulfonamido-pyridines (HoAns) as microtubule polymerization inhibitors with potent antitumor activities” (Eur J Med Chem, 2021):
Calls of active or inactive are those of the source. The rule behind the calls is not given here.

What was measured:
[1] = Antiproliferative activity against human HCCLM3 cells assessed as cell viability measured after 72 hrs by MTS method; type: functional, cell-based; conditions: HCCLM3, 72 h
Procedure, shortened: (§1)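 Log-phase cells plated at 5×10^3–6×10^3 per well for 24 h, then given graded compound concentrations in fresh medium for 72 h, five replicate wells. Medium replaced with medium containing 10% MTS, 30 min or more at 37 °C in dark; OD 490 nm read. IC50 by nonlinear regression; mean ± SD of at least three experiments.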

BT-474 = experiment: Antiproliferative activity against human BT-474 cells assessed as cell viability measured after 72 hrs by MTS method; type: functional, cell-based; conditions: BT-474, 72 h; procedure, shortened: as §1
SK-BR-3 = experiment: Antiproliferative activity against human SK-BR-3 cells assessed as cell viability measured after 72 hrs by MTS method; type: functional, cell-based; conditions: SK-BR-3, 72 h; procedure, shortened: as §1
PANC-1 [2] = experiment: Antiproliferative activity against human PANC-1 cells assessed as cell viability measured after 72 hrs by MTS method; type: functional, cell-based; conditions: PANC-1, 72 h; procedure, shortened: as §1
Sus scrofa = organism: Sus scrofa; experiment: Inhibition of pig tubulin polymerization at 10 uM measured every minute for 60 mins by microplate reader method
Procedure, shortened: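 Kit assay with porcine tubulin (>97% pure) at 4 mg/mL in PIPES 80 mM, MgCl2 2 mM, EGTA 0.5 mM, pH 6.9, with GTP. Compound at 10 μM final (from 100 μM working solution) preincubated 5 min at 37 °C in a prewarmed plate before cold tubulin mix is added. A340 read every minute for 60 min at 37 °C.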

Tubulin (Homo sapiens) [3] = biological target: T1, Tubulin (Homo sapiens) (UniProt P68371+Q9H4B7+P0DPH7+P68366+Q13509+Q71U36+P04350+Q3ZCM7+P07437+P68363+Q9BQE3+Q6PEY2+Q13885+Q9BVA1+Q9BUF5); experiment: Inhibition of tubulin polymerization in human RKO cells assessed as fragmentation of microtubule at 1 uM measured 24 hrs by DAPI staining based immunoflourescence assay; type: cell-based
Procedure, shortened: (§2)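 RKO cells on coverslips (2.5×10^5 per well) incubated overnight, then treated for 24 h at 0.5 or 1 μM, DMSO, or 1 μM comparators. Fixed in cold methanol 10 min, permeabilized with 0.25% Triton X-100, blocked in 1% BSA at 4 °C overnight. Stained with anti-β-tubulin (1:100, 2 h RT) and Alexa Fluor 594 secondary (1:500, 1 h), nuclei with DAPI; imaged by fluorescence microscopy.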

RKO [4] = experiment: Induction of cell cycle arrest in human RKO cells assessed as accumulation of cells in S phase at 1 uM measured after 24 hrs by PI staining based flow cytometry method (reference value: 49.66%); type: functional
SW-620 [5] = experiment: Induction of cell cycle arrest in human SW-620 cells assessed as accumulation of cells in G1 phase at 1 uM measured after 24 hrs by PI staining based flow cytometry method (reference value: 40.06%); type: functional
SW-620 [6] = experiment: Induction of cell cycle arrest in human SW-620 cells assessed as accumulation of cells in S phase at 1 uM measured after 24 hrs by PI staining based flow cytometry method (reference value: 46.12%); type: functional
SW-620 [7] = experiment: Induction of cell cycle arrest in human SW-620 cells assessed as accumulation of cells in G2 phase at 1 uM measured after 24 hrs by PI staining based flow cytometry method (reference value: 13.83%); type: functional
PANC-1 [8] = experiment: Induction of cell cycle arrest in human PANC-1 cells assessed as accumulation of cells in S phase at 1 uM measured after 24 hrs by PI staining based flow cytometry method (reference value: 65%); type: functional
PANC-1 [9] = experiment: Induction of cell cycle arrest in human PANC-1 cells assessed as accumulation of cells in G2 phase at 1 uM measured after 24 hrs by PI staining based flow cytometry method (reference value: 3.63%); type: functional
RKO [10] = experiment: Induction of apoptosis in human RKO cells assessed as viable cells at 1 uM measured after 24 hrs by PI/Annexin V staining based flow cytometry assay (reference value: 96.6%); type: functional; conditions: read-out: Activity
RKO [11] = experiment: Induction of apoptosis in human RKO cells assessed as necrotic cells at 1 uM measured after 24 hrs by PI/Annexin V staining based flow cytometry assay (reference value: 0.01%); type: functional
SW-620 [12] = experiment: Induction of apoptosis in human SW-620 cells assessed as necrotic cells at 1 uM measured after 24 hrs by PI/Annexin V staining based flow cytometry assay (reference value: 0.03%); type: functional
RKO [13] = experiment: Induction of apoptosis in human RKO cells assessed as increase in Bax expression at 0.5 to 1 uM measured after 24 hrs by western blot assay; type: functional, cell-based; conditions: dose 0.5-1 µM
Procedure, shortened: (§3)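 RKO or SW620 cells at 4×10^5–5×10^5 per well treated with 0.5 and 1 µM for 24 h; lysed in SDS loading buffer, boiled, SDS-PAGE, PVDF transfer; probed with anti-Bax or anti-cleaved PARP (1:1000) overnight at 4 °C, HRP secondary, ECL detection; β-actin control.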

RKO [14] = experiment: Induction of apoptosis in human RKO cells assessed as increase in cleaved PARP levels at 0.5 to 1 uM measured after 24 hrs by western blot assay; type: functional, cell-based; conditions: dose 0.5-1 µM; procedure, shortened: as §3
SW-620 [15] = experiment: Induction of apoptosis in human SW-620 cells assessed as increase in cleaved PARP levels at 0.5 to 1 uM measured after 24 hrs by western blot assay; type: functional, cell-based; conditions: dose 0.5-1 µM; procedure, shortened: as §3
SW-620 [16] = experiment: Induction of apoptosis in human SW-620 cells assessed as increase in ROS levels at 0.5 uM measured after 24 hrs by DCFH-DA staining based flow cytometry method relative to control; type: functional
Procedure, shortened: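 Cells at 5×10^5 per well exposed to 0.25 or 0.5 µM for 24 h, then loaded with 5 µM DCFH-DA in serum-free medium 30 min at 37 °C; washed, harvested, read by flow cytometry (ex 488/em 525 nm). ROS given as ratio of treated to control; at least three experiments.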

HUVEC = experiment: Anti-vascular activity against human HUVEC cells assessed as wound closure at 1 uM measured after 24 hrs by wound closure assay (reference value: 71.8%); type: functional
SW-620 [17] = experiment: Antitumour activity against human SW-620 cells xenografted in Athymic nude mouse assessed as decrease in tumour growth at 25 mg/kg per two days, po measured after 20 days; type: functional; set-up: scale not given: the % may be the effect or the level left; conditions: time 20 day
Procedure, shortened: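 Nude mice inoculated s.c. in right armpit with 5×10^6 SW620 cells in 125 µL PBS; at about 100 mm³ randomized, n = 6. Dosed orally 25 mg/kg every 2 days for 20 days in DMSO:corn oil 1:9. Tumour volume (L×W²/2) and body weight measured every 2 days; inhibition from final tumour weight vs vehicle.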

[18] = Toxicity against Athymic nude mouse xenografted with SW-620 cells assessed as changes in body weight at 25 mg/kg per two days, po measured after 20 days; type: organism-based; conditions: in vivo, 480 h, time 20 day
Procedure, shortened: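 Nude mice given 5×10^6 SW620 cells s.c. into the right armpit; at ~100 mm³ randomized (n = 6). Dosed orally at 25 mg/kg every 2 days in DMSO:corn oil 1:9 (100 μL) for 20 days; vehicle controls dosed on the same schedule. Body weight recorded every 2 days.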

Tubulin (Homo sapiens) [19] = biological target: T1, Tubulin (Homo sapiens); experiment: Inhibition of tubulin polymerization in human RKO cells assessed as morphology changed to fusiform at 1 uM measured 24 hrs by DAPI staining based immunoflourescence assay; type: cell-based; conditions: in the assay text read “changed to round from fusiform” for “changed to fusiform”; procedure, shortened: as §2

SMILES	IC50 [1] [nM]	IC50 (BT-474) [nM]	IC50 (SK-BR-3) [nM]	IC50 (PANC-1 [2]) [nM]	inhibition (Sus scrofa)	inhibition (Tubulin (Homo sapiens) [3])	Activity (RKO [4]) [%]	Activity (SW-620 [5]) [%]	Activity (SW-620 [6]) [%]	Activity (SW-620 [7]) [%]	Activity (PANC-1 [8]) [%]	Activity (PANC-1 [9]) [%]	viability at 1 µM (RKO [10]) [%]	Activity (RKO [11]) [%]	Activity (SW-620 [12]) [%]	Activity (RKO [13])	Activity (RKO [14])	Activity (SW-620 [15])	fold change (FC) (SW-620 [16])	Activity (HUVEC) [%]	also measured
COc1ccc(S(=O)(=O)Nc2cccnc2-c2ccc(C#N)c(F)c2)cc1	963	1190	431	729	Active	Active	43.49	8.05	15.67	76.28	40.54	28.01	61	0.17	0.09	Active	Active	Active	1.5	20.1	Activity (SW-620 [17]): 53.6%; Activity [18]: Non-Toxic; inhibition (Tubulin (Homo sapiens) [19]): Active
COc1ccc(S(=O)(=O)Nc2cccnc2Nc2ccc(O)cc2)cc1 [ABT-751]	671	8390	143	837	Active	Active	46.23	37.86	44.45	17.69	33.13	64.83	88.4	0.1	0.07	Active	Active	Active	1.8	18	Activity (SW-620 [17]): 49.3%; Activity [18]: Non-Toxic; inhibition (Tubulin (Homo sapiens) [19]): Active
